Results published in ChEMBL document CHEMBL4834495, “A Green-Absorbing, Red-Fluorescent Phenalenone-Based Photosensitizer as a Theranostic Agent for Photodynamic Therapy” (ACS Med Chem Lett, 2021).
The source made the active and inactive calls. The calls are words filed in the database; no cut-off is given here.

What was measured:
[1] = Absorption property of the compound in PBS containing 1% DMSO assessed as maximum absorption wavelength at pH 7.4 by UV-visible spectrophotometric method; format: physicochemical; conditions: buffer
[2] = Induction of singlet oxygen generation in PBS assessed as singlet oxygen quantum yield at pH 7.4 irradiated with 415 nm LED light by ABDA sensor based UV-Vis spectrometer analysis; format: functional
[3] = Induction of singlet oxygen generation in PBS assessed as singlet oxygen quantum yield at pH 7.4 irradiated with 490 nm LED light by ABDA sensor based UV-Vis spectrometer analysis; format: functional
[4] = Induction of singlet oxygen generation in DMSO assessed as singlet oxygen quantum yield at pH 7.4 irradiated with 530 nm LED light by ABDA sensor based UV-Vis spectrometer analysis; format: functional
[5] = Emission property of the compound in DMSO assessed as maximum emission wavelength; format: physicochemical
[6] = Absorption property of the compound in DMSO assessed as maximum absorption wavelength at pH 7.4 by UV-visible spectrophotometric method; format: physicochemical
[7] = Solubility of the compound in PBS containing 1% DMSO assessed as aggregate formation by measuring reduction in fluorescence intensity at 2 uM at pH 7.4 by fluorescence analysis; format: physicochemical; conditions: buffer, pH 7.4, 2 µM
[8] = Solubility of the compound in PBS containing 1% DMSO assessed as aggregate formation by measuring reduction in singlet oxygen formation irradiated with 530 nm LED light by ABDA sensor based UV-Vis spectrometer analysis; format: physicochemical; conditions: buffer
[9] = test system: PANC-1; assay: Induction of ROS production in human PANC-1 cells assessed as increase in green fluorescence intensity at 2 uM incubated for 3 hrs followed by irradiation with 530 nm LED light for 10 mins by DCFH2-DA staining based fluorescence microscopy; format: functional, cell-based; conditions: time 190.0 min
How it was run: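 PANC-1 cells in reduced-serum Opti-MEM received compound from a DMSO stock (2 μM final) for 3 h, plus the ROS sensor DCFH2-DA. Cells were irradiated at 530 nm for 10 min (11.14 J/cm2). Green DCF fluorescence was imaged by fluorescence microscopy and compared with non-irradiated cells and with single-agent irradiated controls.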

[10] = test system: PANC-1; assay: Phototoxicity against human PANC-1 cells assessed as reduction in cell viability incubated for 3 hrs followed by 525 nm green-light irradiation for 15 mins and measured after overnight incubation by MTT assay; format: functional, cell-based
How it was run: (§1)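 PANC-1 cells were treated with compound (0–2 μM), then either kept dark or irradiated 15 min under a green-filtered lamp (emission max 525 nm, 16.61 J/cm2). Cells were then cultured 24 h in the dark, and viability was read by standard MTT assay. Data are mean ± SD, n = 9; IC50 was taken from the dose–response.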

[11] = test system: PANC-1; assay: Dark toxicity against human PANC-1 cells assessed as reduction in cell viability incubated for 24 hrs by MTT assay; format: functional, cell-based; conditions: PANC-1, 24 h; how it was run: as §1
[12] = test system: PANC-1; assay: Induction of apoptosis in human PANC-1 cells at 0.5 uM incubated for 3 hrs followed by incubation under dark conditions for 30 mins by Annexin V-FITC/PI staining based flow cytometric analysis; format: functional, cell-based; conditions: time 210.0 min
[13] = test system: PANC-1; assay: Antitumor activity against human PANC-1 cell 3D spheroids assessed as reduction in spheroid diameter at 0.063 to 1.5 uM incubated for 3 hrs followed by irradiation with 525 nm green lamp light for 15 mins and measured after 27 hrs by ReadyProbes Blue/Green reagent based cell viability imaging analysis; format: functional; conditions: dose 0.063-1.5 µM, time 1815.0 min
How it was run: (§2)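 PANC-1 spheroids incubated 3 h with compound (0–1.5 μM), then either kept dark or irradiated 15 min with a green-filtered lamp (emission max 525 nm, 16.61 J/cm2). Diameter and morphology were assessed from bright-field images. Viability was imaged at 10× with the ReadyProbes Blue/Green kit: Hoechst 33342 stains all nuclei blue, and a green nuclear dye stains dead cells.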

[14] = test system: PANC-1; assay: Antitumor activity against human PANC-1 cell 3D spheroids assessed as changes in spheroid morphology and density incubated for 3 hrs followed by irradiation with 525 nm green lamp light for 15 mins and measured after 27 hrs by ReadyProbes Blue/Green reagent based cell viability imaging analysis; format: functional; conditions: dose 0.063-1.5 µM, time 1815.0 min; how it was run: as §2
[15] = Absorption property of the compound in PBS assessed as molar extinction coefficient in presence of BSA by absorbance based analysis; format: physicochemical; conditions: buffer
[16] = Fluorescence property of the compound in DMSO assessed as quantum yield; format: physicochemical
[17] = Solubility of the compound in DMEM medium assessed as aggregate formation by measuring reduction in fluorescence intensity at 9 uM by fluorescence analysis; format: physicochemical
[18] = Solubility of the compound in Opti-MEM medium assessed as aggregate formation by measuring reduction in fluorescence intensity at 9 uM by fluorescence analysis; format: physicochemical
[19] = Photostability of the compound in PBS assessed as absorbance at 546 nm at 2 uM measured upon irradiation with 530 nm LED light in presence of BSA by absorbance based analysis; format: physicochemical; conditions: buffer
[20] = test system: PANC-1; assay: Antitumor activity against human PANC-1 cell 3D spheroids assessed as total spheroid breakage at 1.5 uM incubated for 3 hrs followed by irradiation with 525 nm green lamp light for 15 mins and measured after 27 hrs by ReadyProbes Blue/Green reagent based cell viability imaging analysis; format: functional; conditions: time 1815.0 min; how it was run: as §2
[21] = test system: PANC-1; assay: Antitumor activity against human PANC-1 cell 3D spheroids assessed as spheroid cell death at 0.38 to 1.5 uM incubated for 3 hrs followed by irradiation with 525 nm green lamp light for 15 mins and measured after 27 hrs by Hoechst33342 nuclear staining based analysis; format: functional; conditions: dose 0.38-1.5 µM, time 1815.0 min; how it was run: as §2
[22] = test system: PANC-1; assay: Antitumor activity against human PANC-1 cell 3D spheroids assessed as total spheroid breakage at 0.063 to 1.5 uM incubated for 3 hrs under dark conditions by ReadyProbes Blue/Green reagent based cell viability imaging analysis; format: functional; conditions: dose 0.063-1.5 µM; how it was run: as §2
[23] = test system: PANC-1; assay: Antitumor activity against human PANC-1 cell 3D spheroids assessed as spheroid diameter at 0.063 to 1.5 uM incubated for 3 hrs under dark conditions by ReadyProbes Blue/Green reagent based cell viability imaging analysis; format: functional; conditions: dose 0.063-1.5 µM; how it was run: as §2
[24] = test system: PANC-1; assay: Antitumor activity against human PANC-1 cell 3D spheroids assessed as spheroid cell death at 0.063 to 1.5 uM incubated for 3 hrs under dark conditions by Hoechst33342 staining based analysis; format: functional; conditions: dose 0.063-1.5 µM; how it was run: as §2
[25] = test system: PANC-1; assay: Induction of apoptosis in human PANC-1 cells at 0.5 uM incubated for 3 hrs followed by irradiation with 525 nm green lamp light for 15 mins and measured after 24 hrs by Annexin V-FITC/PI staining based fluorescence microscopy; conditions: time 1635.0 min
[26] = Absorption property of the compound in PBS assessed as molar extinction coefficient by absorbance based analysis; format: physicochemical; conditions: buffer

Work on `COc1ccc2cccc3c2c1C(=O)C(Br)=C3` yielded an Activity [1] of 427 nm and an Activity [2] of 0.89.

`Nc1cc2c3c(cccc3c1)C(=O)C=C2` gave an Activity [1] of 457 nm and an Activity [2] of 0.18.

With `Nc1cc2c3c(c(O)ccc3c1)C(=O)C=C2` the Activity [1] was 485 nm and the Activity [3] was under 0.01.

In the case of `O=C1C=Cc2cccc3ccc(O)c1c23`, the Activity [1] is reported as 439 nm and the Activity [2] is reported as 0.96.

For `Nc1c(Br)cc2c3c(cccc13)C(=O)C(Br)=C2`, the Activity [4] was 0.47, the Activity [1] was 546 nm and the Activity [5] was 602 nm. The Activity [6] was 525 nm, the solubility [7] was “Insoluble” and the solubility [8] was “Insoluble”. For the same compound, the Activity [9] was “Active”, the Activity [10] was “Dose-Dependent Effect” and the IC50 ([10]; PANC-1, light or radiation study) was 166 nM. For the same compound, the IC50 [11] was over 2000 nM, the Activity [12] was “inactive” and the Activity [13] was “Active”. For the same compound, the Activity [14] was “Dose-Dependent Effect”, the Activity [15] was 12695 M⁻¹ cm⁻¹ and the Activity [16] was 0.29. The solubility [17] was “Insoluble”, the solubility [18] was “Insoluble” and the Stabilty [19] was “Stable”. The Activity [20] was “Active”, the Activity [21] was “Active” and the Activity [22] was “inactive”. The Activity [23] was “inactive”, the Activity [24] was “inactive” and the Activity [25] was “Active”.

`Nc1cc2c3c(cccc3c1Br)C(=O)C=C2` gave an Activity [1] of 458 nm and an Activity [2] of 0.1.

Work on `O=C1C=Cc2cccc3cccc1c23` [PERINAPHTHENONE] yielded an Activity [26] of 10000 M⁻¹ cm⁻¹ and an Activity [2] of 1.

Work on `O=C1OC2(c3ccccc31)c1cc(Br)c(O)c(Br)c1Oc1c2cc(Br)c(O)c1Br` yielded an Activity [3] of 0.57.

Compound `CCN(CC)c1ccc2c(-c3ccccc3C(=O)O)c3ccc(=[N+](CC)CC)cc-3oc2c1.[Cl-]` [RHODAMINE] has an Activity [16] of 0.5.

Compound `COc1ccc2cccc3c2c1C(=O)C=C3` has an Activity [1] of 418 nm and an Activity [2] of 0.68.

Compound `Nc1ccc2c3c(cccc13)C(=O)C=C2` has an Activity [4] of under 0.01, an Activity [1] of 548 nm and an Activity [5] of 597 nm. For the same compound, the Activity [26] was 12736 M⁻¹ cm⁻¹, the Activity [6] was 518 nm and the Activity [16] was 0.26.
